From ChEMBL document CHEMBL2176883, “Aminopiperidine sulfonamide Cav2.2 channel inhibitors for the treatment of chronic pain” (J Med Chem, 2012) come the findings set out here.

Data set [1] addresses T1, Voltage-dependent N-type calcium channel subunit alpha-1B (Homo sapiens, UniProt Q00975). In words: Inhibition of Cav2.2 expressed HEK293 cells assessed as inhibition of calcium flux by FLIPR assay in presence of 30 mM of potassium. Type of data set: cell-based. Put shortly:
(§1)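 Calcium influx was read with a calcium-sensitive dye on FLIPR Tetra in CBK cells expressing α1B-1, α2-δ and β3a with Kir2.3. Cells were preincubated with compound in 30 mM K+, then channels were opened by 1:1 addition of 140 mM K+ solution. Compounds were screened at 1 μM, then titrated over 10 points (0.001–30 μM) in quadruplicate, mean ± SD. Values are averages of n ≥ 3.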
A general note: Calcium flux is commonly read through the fluorescence of an indicator in the cells.

In data set [2] the target is T2, Cav1.2 (Homo sapiens, UniProt Q13936). The data set is described as follows: Inhibition of Cav1.2 assessed as inhibition of calcium flux at 1 uM by cell based FLIPR assay. Put shortly: (§2)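 Cav1.2 counterscreen using a related calcium-influx FLIPR assay, run as % inhibition at single concentrations or as a titration.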
The test system of data set [3] is Rattus norvegicus. In words: Antinociceptive activity in rat assessed as reversal of complete Freund's adjuvant-induced pain at 30 mg/kg, po after 3 hrs. In kind it is functional. Put shortly: (§3)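 In the rat CFA inflammatory pain model, compound was given orally at 30 mg/kg and allodynia was read at 1 and 3 h postdose. Average % reversal = (postdose − predose)/(preinjury − predose) for each rat, n = 6. Plasma exposure at 3 h was measured in satellite rats (n = 2).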

Data set [4] concerns Rattus norvegicus. In words: Dose normalized AUC in rat at 3 mg/kg, po and 1 mg/kg, iv. Type of data set: ADME, organism-based. To be noted: in vivo. The essentials:
(§4)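 Rat pharmacokinetics from iv and po arms: 0.6 mg/kg iv with 1.8 mg/kg po, or 1 mg/kg iv with 3 mg/kg po. AUC was normalized to po dose (μM·h·kg/mg). Clearance (mL/min/kg) and half-life come from the iv arm, and F% is oral bioavailability.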

The target in data set [5] is T3, hERG (Homo sapiens, UniProt Q12809). The data set is described as follows: Displacement of [35S]-MK-0499 from human ERG at 1 uM. To be noted: probe [35S]-MK-0499. Put shortly:
(§5)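 hERG binding was measured as displacement of 35S-labeled MK-0499 at single test concentrations.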
Background: In a radioligand displacement assay an active substance lowers the binding of a labelled ligand.

The nature of data set [6]: Plasma concentration in rat complete Freund's adjuvant-induced pain model at 30 mg/kg, po after 3 hrs. Type of data set: ADME, organism-based. More on the design: dose 30 mg/kg, route oral. The essentials:
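Satellite rats in CFA inflammatory pain study, 30 mg/kg po; plasma exposure (μM) at 3 h, n = 2, standard deviation.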

The nature of data set [7]: Plasma clearance in rat at 3 mg/kg, po and 1 mg/kg, iv. In kind it is ADME, organism-based. Put shortly: as §4
Data set [8] is described as follows: Metabolic stability in human liver microsomes assessed as compound remaining at 1 uM after 1 hr. In kind it is ADME, Microsome. To be noted: read-out: Stability. Put shortly:
(§6)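 Compound at 1 μM was incubated with human or rat liver microsomes (1 mg/mL) for 1 h, and the percentage of parent remaining was determined.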
On the technique in general: Liver microsomes are vesicles of endoplasmic reticulum, rich in cytochrome P450 enzymes.

Data set [9] in a line: Metabolic stability in rat liver microsomes assessed as compound remaining at 1 uM after 1 hr. In kind it is ADME, Microsome. To be noted: read-out: Stability. Put shortly: as §6
Data set [10] can be described thus: Half life in rat at 3 mg/kg, po and 1 mg/kg, iv. In kind it is ADME, organism-based. To be noted: in vivo. The essentials: as §4
The test system of data set [11] is Rattus norvegicus. The data set is described as follows: Antinociceptive activity in rat assessed as reversal of complete Freund's adjuvant-induced pain at 30 mg/kg, po after 1 hr. In kind it is functional. Put shortly:
as §3

Data set [12] is described as follows: Oral bioavailability in rat at 3 mg/kg. To be noted: in vivo. In kind it is ADME, organism-based. Put shortly: as §4
The target in data set [13] is T3, hERG. In words: Displacement of [35S]-MK-0499 from human ERG at 10 uM. Conditions: probe [35S]-MK-0499. The essentials: as §5
The target in data set [14] is T2, Cav1.2. In words: Inhibition of Cav1.2 assessed as inhibition of calcium flux at 3 uM by cell based FLIPR assay. Put shortly:
as §2

The test system of data set [15] is Rattus norvegicus. The data set is described as follows: Antinociceptive activity in rat assessed as reversal of complete Freund's adjuvant-induced pain at 3 mg/kg, iv after 3 hrs. In kind it is functional.
The test system of data set [16] is Rattus norvegicus. The data set is described as follows: Dose normalized AUC in rat at 1.8 mg/kg, po and 0.6 mg/kg, iv. Type of data set: ADME, organism-based. Conditions: in vivo. Put shortly:
as §4

Data set [17] deals with Rattus norvegicus. The data set is described as follows: Antinociceptive activity in rat assessed as reversal of complete Freund's adjuvant-induced pain at 3 mg/kg, iv after 1 hr. In kind it is functional.
Data set [18] concerns the target T1, Voltage-dependent N-type calcium channel subunit alpha-1B. In words: Inhibition of Cav2.2 expressed HEK293 cells assessed as inhibition of calcium flux at 1 uM by FLIPR assay. In kind it is cell-based. The essentials:
as §1

Data set [19] relates to Rattus norvegicus. The data set is described as follows: Analgesic activity in rat SNL neuropathic pain model assessed as reversal of mechanical allodynia at 10 mg/kg, po after 1 hr. Type of data set: functional.

T2 sequence (Q13936 whole entry): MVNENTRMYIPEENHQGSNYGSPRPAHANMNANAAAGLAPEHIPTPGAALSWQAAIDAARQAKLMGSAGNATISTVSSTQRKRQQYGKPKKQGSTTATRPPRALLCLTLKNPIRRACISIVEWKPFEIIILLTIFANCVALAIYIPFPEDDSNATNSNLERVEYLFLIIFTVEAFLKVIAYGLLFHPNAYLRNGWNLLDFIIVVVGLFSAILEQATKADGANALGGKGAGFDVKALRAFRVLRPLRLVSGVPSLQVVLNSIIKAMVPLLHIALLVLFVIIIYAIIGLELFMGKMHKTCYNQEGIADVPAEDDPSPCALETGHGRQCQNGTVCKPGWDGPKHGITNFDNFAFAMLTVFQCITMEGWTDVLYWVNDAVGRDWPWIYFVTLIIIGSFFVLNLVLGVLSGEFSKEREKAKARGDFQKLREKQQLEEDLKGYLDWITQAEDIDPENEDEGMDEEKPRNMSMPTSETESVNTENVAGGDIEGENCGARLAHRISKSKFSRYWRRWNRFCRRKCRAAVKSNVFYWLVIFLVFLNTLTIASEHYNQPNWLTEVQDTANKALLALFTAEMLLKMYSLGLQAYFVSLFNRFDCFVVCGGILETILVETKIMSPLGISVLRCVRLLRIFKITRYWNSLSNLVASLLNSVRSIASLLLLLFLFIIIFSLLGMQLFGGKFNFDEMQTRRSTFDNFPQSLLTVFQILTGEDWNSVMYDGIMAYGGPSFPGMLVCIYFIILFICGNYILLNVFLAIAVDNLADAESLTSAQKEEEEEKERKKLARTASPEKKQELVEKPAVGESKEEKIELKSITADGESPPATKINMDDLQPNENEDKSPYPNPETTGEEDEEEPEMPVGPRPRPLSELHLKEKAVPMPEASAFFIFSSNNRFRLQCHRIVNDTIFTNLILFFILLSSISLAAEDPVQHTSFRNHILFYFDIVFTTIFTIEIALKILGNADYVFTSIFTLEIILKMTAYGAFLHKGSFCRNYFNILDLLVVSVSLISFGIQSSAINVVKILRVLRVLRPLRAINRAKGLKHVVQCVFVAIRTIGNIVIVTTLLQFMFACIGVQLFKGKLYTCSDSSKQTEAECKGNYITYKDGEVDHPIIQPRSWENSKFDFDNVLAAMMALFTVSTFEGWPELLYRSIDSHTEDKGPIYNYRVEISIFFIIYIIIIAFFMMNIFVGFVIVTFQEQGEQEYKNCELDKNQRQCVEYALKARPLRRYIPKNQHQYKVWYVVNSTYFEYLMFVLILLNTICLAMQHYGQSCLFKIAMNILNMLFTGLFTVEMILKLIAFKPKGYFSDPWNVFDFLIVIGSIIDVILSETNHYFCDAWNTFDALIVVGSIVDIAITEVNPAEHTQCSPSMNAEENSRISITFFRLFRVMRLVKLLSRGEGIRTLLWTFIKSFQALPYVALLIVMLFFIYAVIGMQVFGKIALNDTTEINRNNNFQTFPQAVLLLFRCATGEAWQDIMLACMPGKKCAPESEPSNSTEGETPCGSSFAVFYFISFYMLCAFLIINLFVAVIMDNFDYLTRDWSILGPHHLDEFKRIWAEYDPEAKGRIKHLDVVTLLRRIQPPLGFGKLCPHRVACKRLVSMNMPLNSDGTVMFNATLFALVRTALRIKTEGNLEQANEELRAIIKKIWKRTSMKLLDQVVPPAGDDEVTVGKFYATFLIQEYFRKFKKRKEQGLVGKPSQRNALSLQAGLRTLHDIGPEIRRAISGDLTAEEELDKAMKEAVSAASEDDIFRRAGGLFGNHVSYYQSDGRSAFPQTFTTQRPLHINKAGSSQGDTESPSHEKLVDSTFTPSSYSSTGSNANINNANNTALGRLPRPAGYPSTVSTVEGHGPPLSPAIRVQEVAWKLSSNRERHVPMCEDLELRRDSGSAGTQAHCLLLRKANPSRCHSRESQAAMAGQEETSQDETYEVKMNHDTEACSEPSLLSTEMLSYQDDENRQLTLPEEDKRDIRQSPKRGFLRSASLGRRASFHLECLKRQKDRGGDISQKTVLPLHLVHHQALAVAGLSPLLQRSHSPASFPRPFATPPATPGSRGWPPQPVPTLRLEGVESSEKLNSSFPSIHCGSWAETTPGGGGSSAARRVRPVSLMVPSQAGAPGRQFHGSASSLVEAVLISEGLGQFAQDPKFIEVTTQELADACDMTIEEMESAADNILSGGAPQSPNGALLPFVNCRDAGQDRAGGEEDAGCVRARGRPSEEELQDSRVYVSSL
T3 sequence (Q12809 whole entry): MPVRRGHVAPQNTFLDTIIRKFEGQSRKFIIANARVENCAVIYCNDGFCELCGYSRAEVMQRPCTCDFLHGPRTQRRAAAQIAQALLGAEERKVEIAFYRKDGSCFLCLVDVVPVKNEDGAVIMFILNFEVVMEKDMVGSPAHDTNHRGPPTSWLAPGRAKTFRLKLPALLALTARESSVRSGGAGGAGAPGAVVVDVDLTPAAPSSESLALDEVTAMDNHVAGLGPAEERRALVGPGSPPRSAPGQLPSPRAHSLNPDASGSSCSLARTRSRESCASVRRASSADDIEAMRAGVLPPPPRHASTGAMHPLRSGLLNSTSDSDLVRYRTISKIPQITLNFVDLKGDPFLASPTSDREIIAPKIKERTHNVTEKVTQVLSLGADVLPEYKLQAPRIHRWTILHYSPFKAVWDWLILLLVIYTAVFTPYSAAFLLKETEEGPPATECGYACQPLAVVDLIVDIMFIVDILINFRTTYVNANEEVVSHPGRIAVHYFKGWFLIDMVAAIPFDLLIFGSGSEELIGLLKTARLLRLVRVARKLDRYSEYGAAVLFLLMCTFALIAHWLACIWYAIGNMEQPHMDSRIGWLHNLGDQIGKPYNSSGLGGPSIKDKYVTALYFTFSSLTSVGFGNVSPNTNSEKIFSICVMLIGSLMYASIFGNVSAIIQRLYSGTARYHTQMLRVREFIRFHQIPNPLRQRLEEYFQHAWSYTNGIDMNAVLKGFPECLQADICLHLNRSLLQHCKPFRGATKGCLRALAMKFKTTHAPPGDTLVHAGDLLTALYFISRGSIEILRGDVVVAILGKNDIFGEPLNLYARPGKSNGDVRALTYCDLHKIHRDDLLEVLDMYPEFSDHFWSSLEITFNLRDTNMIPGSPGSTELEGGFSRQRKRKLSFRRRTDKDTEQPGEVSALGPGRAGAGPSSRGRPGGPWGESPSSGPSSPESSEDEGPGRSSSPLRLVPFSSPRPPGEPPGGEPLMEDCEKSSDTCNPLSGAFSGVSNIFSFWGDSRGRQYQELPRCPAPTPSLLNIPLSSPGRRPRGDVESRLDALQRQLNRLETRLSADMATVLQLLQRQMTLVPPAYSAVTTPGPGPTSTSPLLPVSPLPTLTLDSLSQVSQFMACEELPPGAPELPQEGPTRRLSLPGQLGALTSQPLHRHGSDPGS

Take `CS(=O)(=O)c1ccccc1C(=O)N1CCC(N(C2CC2)S(=O)(=O)c2cccc(C(F)(F)F)c2)CC1`: the IC50 in [1] amounted to 660 nM. Also, the figures for the inhibition at 1 µM on Cav1.2 [2] and at hERG [5] were 19% and 1%, respectively. In addition, the Activity in the data set on Rattus norvegicus [3] is listed as 45%; in the data set with Rattus norvegicus [11], 47%. Further, the AUC/dose in the data set with Rattus norvegicus [4] is 1.06 µM·kg·h/mg. In addition, in data set [6], the concentration at 3 h is 2400 nM. The compound further displayed a clearance in data set [7] of 36 mL/min/kg. Besides, the remaining at 1 h, 1 µM in data set [8] was 73%; in data set [9] it was 45%. In addition, the half-life in data set [10] is 0.91 h. This compound also displayed a bioavailability in [12] of 100%. Moreover, at hERG [13], the inhibition at 10 µM worked out at 67%. Further, on Cav1.2 [14], the inhibition at 3 µM was 39%.

In the case of `O=C(c1ccccc1OC(F)(F)F)N1CCC(N(C2CC2)S(=O)(=O)c2cccc(C(F)(F)F)c2)CC1`, the IC50 in [1] came to 120 nM. Further, at hERG [5], 1 µM produced 21% inhibition. Moreover, in data set [7], the clearance came to 65 mL/min/kg. Also, the Activity came to 17% with Rattus norvegicus [15] and 23% in the data set on Rattus norvegicus [17]. The remaining at 1 h, 1 µM in data set [8] was 1%; in data set [9] it was 21%. The half-life in data set [10] is 1.6 h. The same compound yielded a bioavailability in data set [12] of 47%. This compound had an inhibition at 10 µM at hERG [13] of 75%. The AUC/dose with Rattus norvegicus [16] was 0.23 µM·kg·h/mg.

For the compound `COc1cccc(OC)c1CN1CCC(N(C2CC2)S(=O)(=O)c2cccc(C(F)(F)F)c2)CC1`, the half-inhibitory concentration (IC50) in [1] was 60 nM. The compound further displayed an inhibition at 1 µM on hERG [5] of 70%.

As for `O=C(c1ccc(OC(F)(F)F)cc1)N1CCC(N(C2CC2)S(=O)(=O)c2cccc(C(F)(F)F)c2)CC1`, the IC50 in [1] worked out at 300 nM. The results for the inhibition at 1 µM on Cav1.2 [2] and at hERG [5] were 73% and 0%, respectively. This compound had an inhibition at 10 µM at hERG [13] of 77%. Moreover, the inhibition at 3 µM at Cav1.2 [14] amounted to 88%.

Take `CS(=O)(=O)c1ccc(C(=O)N2CCC(N(C3CC3)S(=O)(=O)c3cccc(C(F)(F)F)c3)CC2)cc1`: the inhibition in data set [18] turned out to be 52%.

On to `CS(=O)(=O)c1ccc(F)cc1C(=O)N1CCC(N(C2CC2)S(=O)(=O)c2ccccc2C(F)(F)F)CC1`, for which the inhibition in data set [18] was found to be 17%.

In the case of `O=C(c1cccc(OC(F)(F)F)c1)N1CCC(N(C2CC2)S(=O)(=O)c2cccc(C(F)(F)F)c2)CC1`, the IC50 in [1] was 370 nM. Besides, the inhibition at 1 µM was 60% at Cav1.2 [2] and 4% on hERG [5]. Besides, at hERG [13], testing at 10 µM gave an inhibition of 72%. Moreover, the inhibition at 3 µM on Cav1.2 [14] is 78%.

`CS(=O)(=O)c1cccc(S(=O)(=O)N(C2CC2)C2CCN(C(=O)c3cc(F)ccc3S(C)(=O)=O)CC2)c1`: in data set [18], the inhibition came to 0%.

With `CS(=O)(=O)c1ccc(F)cc1C(=O)N1CCC(N(C2CC2)S(=O)(=O)c2ccc(C(F)(F)F)cc2)CC1`, the inhibition in [18] turned out to be 1%.

As for `NC(=O)c1ccccc1C(=O)N1CCC(N(C2CC2)S(=O)(=O)c2cccc(C(F)(F)F)c2)CC1`, the inhibition at 1 µM at Cav1.2 [2] was determined as 11%. For the same compound, in data set [18], the inhibition was found to be 15%. Besides, the inhibition at 3 µM at Cav1.2 [14] stood at 17%.

Turning to `CS(=O)(=O)c1ccc(F)cc1C(=O)N1CCC(N(C2CC2)S(=O)(=O)c2cccc(OC(F)(F)F)c2)CC1`, the IC50 in [1] amounted to 1100 nM.

Take `COc1ccc2cc([C@H](C)C(=O)O)ccc2c1` [NAPROXEN]: the Activity in the data set with Rattus norvegicus [19] is 47%.

A word on the IC50: it is the concentration that inhibits the measured activity by half. Broadly, the inhibition is how much of the control response was suppressed. The half-life is the time in which the quantity being followed falls by half. In general, bioavailability refers to the share of a dose that reaches the circulation, judged against a reference dose that is usually intravenous. The low end stands for poor availability, the high end for good availability.
